Results from ChEMBL document CHEMBL3272021, “Quaternary pilocarpine derivatives as potential acetylcholine antagonists. 2. Alterations in the lactone and imidazole moieties” (J Med Chem, 1976).
Counter-ions that a name gives are not always drawn. The source made the active and inactive calls. No cut-off for these calls is given here.

What was measured:
Mus musculus [1] = test: Antidotal activity in ip dosed male mouse assessed as inhibition of tetraethylpyrophosphate-induced intoxication drug administered 5 mins prior to subcutaneously administration of 3 X LD50 of TEPP in presence of 25 mg/kg atropine sulfate; type: functional, organism-based; set-up: dose 25 mg/kg; settings: at 25 mg/kg
Outline: (§1)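 Male mice, 20 g body weight. Compound was dissolved in saline or propylene glycol and given ip at the maximal dose (up to 100 mg/kg) that caused no observable symptoms alongside atropine sulfate (25 mg/kg), per preliminary groups of four mice. It was co-injected with atropine 5 min before sc 3 × LD50 TEPP. Surviving mice were scored from two experiments of five animals each.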

Ileum [2] = test: Toxicity in guinea pig ileum assessed as spasmogenic activity treated 1 min after addition of 10 ng/ml muscarinic acetylcholine receptor antagonist atropine sulphate; type: tissue-based, Cavia porcellus
Ileum [3] = test: Inhibition of acetylcholine-induced contraction in guinea pig ileum at 0.4 ug/ml; type: functional; settings: Cavia porcellus
Outline: (§2)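 Terminal guinea pig ileum segment in a 5-ml organ bath of Tyrode solution at 35°, with isometric kymograph recording. Control contractions were elicited with 0.1 μg AcCh. Compound was added, and AcCh followed 1 min later without washing. The value is percent reduction of the control AcCh response, averaged over two separate assays. Concentrations are final per ml of bath fluid.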

Ileum [4] = test: Toxicity in guinea pig ileum assessed as spasmogenic activity relative to 0.6 ug/ml pilocarpine; type: tissue-based, Cavia porcellus; settings: ex_vivo
Outline: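 Guinea pig terminal ileum in a 5-ml Tyrode bath at 35°, with isometric kymograph recording at 16× magnification. Contact time was 30 sec with a 2-min cycle. Reference contractions used pilocarpine (0.6 μg). Compounds were applied at several concentrations, and potency relative to pilocarpine was calculated from contraction heights.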

Ileum [5] = test: Inhibition of acetylcholine-induced contraction in guinea pig ileum at 10 ug/ml; type: functional, Cavia porcellus; settings: for inhibition at 10 µg/mL: Cavia porcellus, Ileum; outline: as §2
Mus musculus [6] = test: Antidotal activity in male mouse assessed as inhibition of tetraethylpyrophosphate-induced intoxication at 100 mg/kg, ip drug administered 5 mins prior to subcutaneously administration of 3 X LD50 of TEPP in presence of 25 mg/kg atropine sulfate; type: functional, organism-based; outline: as §1
Ileum [7] = test: Inhibition of acetylcholine-induced contraction in guinea pig ileum at 0.1 ug/ml; type: functional; settings: Cavia porcellus; outline: as §2
Mus musculus [8] = test: Antidotal activity in male mouse assessed as inhibition of tetraethylpyrophosphate-induced intoxication at 25 mg/kg, ip drug administered 5 mins prior to subcutaneously administration of 3 X LD50 of TEPP in presence of 25 mg/kg atropine sulfate; type: functional, organism-based; outline: as §1
Ileum [9] = test: Toxicity in guinea pig ileum assessed as spasmogenic activity at 0.6 ug/ml; type: tissue-based, Cavia porcellus
Ileum [10] = test: Inhibition of acetylcholine-induced contraction in guinea pig ileum at 2 ug/ml; type: functional; settings: Cavia porcellus; outline: as §2
Ileum [11] = test: Inhibition of acetylcholine-induced contraction in guinea pig ileum at 0.03 ug/ml; settings: Cavia porcellus, read-out: INH
Ileum [12] = test: Inhibition of acetylcholine-induced contraction in guinea pig ileum at 1 ug/ml; type: functional; settings: Cavia porcellus; outline: as §2
Mus musculus [13] = test: Antidotal activity in male mouse assessed as inhibition of tetraethylpyrophosphate-induced intoxication at 50 mg/kg, ip drug administered 5 mins prior to subcutaneously administration of 3 X LD50 of TEPP in presence of 25 mg/kg atropine sulfate; type: functional, organism-based; outline: as §1

CCC1C(=O)OCC1Cc1c[n+](C/C(=N\O)c2ccc(-c3ccccc3)cc2)cn1C (stereo not given) [listing 1 of 2 here]
inhibition (Mus musculus [1]): inactive

CCC1C(=O)OCC1Cc1c[n+](CCCO)cn1C.[Br-] (stereo not given)
Activity (Ileum [2]): Non-toxic
inhibition at 0.4 µg/mL (Ileum [3]): 0%
fold change (FC) (Ileum [4]): 0.05

CCC1C(=O)OCC1Cc1c[n+](C/C(=N\O)c2ccc(-c3ccccc3)cc2)cn1C.[Cl-] (stereo not given)
inhibition (INH) (Ileum [5]): 80%

CCC(C(=O)NO)C(CO)Cc1c[n+](Cc2ccc(Cl)c(Cl)c2)cn1C (stereo not given)
inhibition at 10 µg/mL (Ileum [5]): 25%
inhibition (Mus musculus [6]): Active

CCC(C(=O)NO)C(CO)Cc1c[n+](Cc2ccc(Br)cc2)cn1C (stereo not given)
inhibition at 10 µg/mL (Ileum [5]): 95%
inhibition (Mus musculus [6]): Active

CCC1C(=O)OCC1Cc1c[n+](C/C(=N/O)c2ccc([N+](=O)[O-])cc2)cn1C (stereo not given)
inhibition (Mus musculus [1]): inactive
inhibition at 10 µg/mL (Ileum [5]): 90%

CCC1C(=O)OCC1Cc1c[n+](CCOC(C)=O)cn1C.[Br-] (stereo not given)
inhibition at 0.1 µg/mL (Ileum [7]): 0%
Activity (Ileum [2]): Non-toxic
fold change (FC) (Ileum [4]): 0.1
inhibition (Mus musculus [6]): inactive

CCC(C(=O)NO)C(CO)Cc1c[n+](CC(=O)c2ccc(Br)cc2)cn1C (stereo not given)
inhibition (Mus musculus [1]): inactive
inhibition at 10 µg/mL (Ileum [5]): 80%

CCC(C(=O)NO)C(CO)Cc1c[n+](C/C(=N\O)c2ccc(Br)cc2)cn1C (stereo not given)
inhibition at 10 µg/mL (Ileum [5]): 55%

CCC1C(=O)OCC1Cc1c[n+](C/C(=N\O)c2ccc(Br)cc2)cn1C.[Br-] (stereo not given)
inhibition (INH) (Ileum [5]): 100%

CCC1C(=O)OCC1Cc1c[n+](C/C(=N\O)c2ccc(Br)cc2)cn1C (stereo not given)
inhibition (Mus musculus [8]): Active
inhibition (Mus musculus [1]): inactive

CCC(C(=O)NO)C(CO)Cc1c[n+](C/C(=N\O)c2ccc(-c3ccccc3)cc2)cn1C (stereo not given)
inhibition at 10 µg/mL (Ileum [5]): 53%

CCC(C(=O)NO)C(CO)Cc1c[n+](CC)cn1C (stereo not given)
inhibition at 10 µg/mL (Ileum [5]): 55%

CC[C@@H]1C(=O)OC[C@@H]1Cc1cncn1C [PILOCARPINE]
Activity (Ileum [9]): Toxic

CCC(C(=O)NO)C(CO)Cc1c[n+](CC(=O)c2ccc([N+](=O)[O-])cc2)cn1C.[Br-] (stereo not given)
inhibition at 0.1 µg/mL (Ileum [7]): 0%
Activity (Ileum [2]): Non-toxic
inhibition (Mus musculus [1]): inactive
fold change (FC) (Ileum [4]): 0.1

CCC(C(=O)NO)C(CO)Cc1c[n+](C/C(=N\O)c2ccc([N+](=O)[O-])cc2)cn1C.[Br-] (stereo not given)
Activity (Ileum [2]): Non-toxic
inhibition at 2 µg/mL (Ileum [10]): 0%
fold change (FC) (Ileum [4]): 0.01

CCC1C(=O)OCC1Cc1c[n+](C/C(=N\O)c2ccc(Br)cc2)cn1C.[Cl-] (stereo not given)
inhibition (INH) (Ileum [5]): 50%

CN1[C@@H]2CC[C@H]1C[C@@H](OC(=O)C(CO)c1ccccc1)C2 (stereo not given in full) [ATROPINE SULFATE]
inhibition at 0.03 µg/mL (Ileum [11]): 100%
inhibition (Mus musculus [1]): inactive

CC[C@H]1C(=O)OC[C@@H]1Cc1cncn1C
Activity (Ileum [2]): Non-toxic
fold change (FC) (Ileum [4]): 0.02

CCC1C(=O)OCC1Cc1c[n+](CCO)cn1C.[Br-] (stereo not given)
inhibition at 0.1 µg/mL (Ileum [7]): 0%
Activity (Ileum [2]): Non-toxic
inhibition (Mus musculus [1]): inactive
fold change (FC) (Ileum [4]): 0.1

CCC1C(=O)OCC1Cc1c[n+](CC(=O)c2ccc([N+](=O)[O-])cc2)cn1C.[Br-] (stereo not given)
inhibition at 1 µg/mL (Ileum [12]): 0%
inhibition (Mus musculus [1]): inactive
fold change (FC) (Ileum [4]): 0.01

CCC1C(=O)OCC1Cc1c[n+](CC(=O)c2ccc(Br)cc2)cn1C (stereo not given)
inhibition at 10 µg/mL (Ileum [5]): 90%
inhibition (Mus musculus [6]): inactive

CCC1C(=O)OCC1Cc1c[n+](C/C(=N\O)c2ccc(-c3ccccc3)cc2)cn1C (stereo not given) [listing 2 of 2 here]
inhibition at 10 µg/mL (Ileum [5]): 100%

CCC1C(=O)OCC1Cc1c[n+](C/C(=N\O)c2ccccc2)cn1C (stereo not given)
inhibition at 10 µg/mL (Ileum [5]): 30%
inhibition (Mus musculus [13]): Active

CCC1C(=O)OCC1Cc1c[n+](CCCOC(C)=O)cn1C.[Br-] (stereo not given)
Activity (Ileum [2]): Non-toxic
inhibition at 0.4 µg/mL (Ileum [3]): 0%
fold change (FC) (Ileum [4]): 0.05

CCC1C(=O)OCC1Cc1c[n+](CC(=O)c2ccc(-c3ccccc3)cc2)cn1C (stereo not given)
inhibition (Mus musculus [1]): inactive
inhibition at 10 µg/mL (Ileum [5]): 100%

CCC(C(=O)NO)C(CO)Cc1c[n+](Cc2ccc(C)cc2)cn1C (stereo not given)
inhibition at 10 µg/mL (Ileum [5]): 55%
inhibition (Mus musculus [6]): Active
